21 molecules from ChEMBL document CHEMBL1151940, “Chemical and biological investigation of cyclopropyl containing diaryl-pyrazole-3-carboxamides as novel and potent cannabinoid type 1 receptor antagonists” (J Med Chem, 2009) can be followed below.

As a reminder, the ED50 is the dose at which the effect has come halfway, by size or by number of responders. A word on the Ki: it is a dissociation constant, usually derived from enzyme kinetics or from competition with a known ligand.

In test [1] the test system is Mus musculus. The test can be described thus: Antiobesity activity in TBU8 high fat diet-induced obese C57/BL6 mouse assessed as serum LDL-cholesterol level at 30 mg/kg, po administered once daily for 14 days (Rvb=0.84+/-0.03 […]). The format is functional, C57Bl/6.
Test [2] has as its system Mus musculus. Put plainly: Antiobesity activity in TBU8 high fat diet-induced obese C57/BL6 mouse assessed as body weight at 30 mg/kg, po administered once daily for 14 days (Rvb=41.90 g). Format: functional, C57Bl/6.
The test system of test [3] is Mus musculus. The test can be described thus: Antiobesity activity in TBU8 high fat diet-induced obese C57/BL6 mouse assessed as serum glucose level at 30 mg/kg, po administered once daily for 14 days (reference value: 9.52+/-0.38 […]). Format: functional, C57Bl/6.
For test [4], the system named is Mus musculus. The test can be described thus: Antiobesity activity in TBU8 high fat diet-induced obese C57/BL6 mouse assessed as serum triglyceride level at 30 mg/kg, po administered once daily for 14 days (reference value: 1.42+/-0.04 […]). The format is functional, C57Bl/6.
Test [5] relates to Mus musculus. Put plainly: Antiobesity activity in TBU8 high fat diet-induced obese C57/BL6 mouse assessed as serum HDL-cholesterol level at 30 mg/kg, po administered once daily for 14 days (Rvb=4.42+/-0.08 […]). Format: functional, C57Bl/6.
Test [6] has as its system Mus musculus. The test can be described thus: Antiobesity activity in TBU8 high fat diet-induced obese C57/BL6 mouse assessed as serum cholesterol level at 30 mg/kg, po administered once daily for 14 days (reference value: 5.35+/-0.12 […]). The format is functional, C57Bl/6.
Test [7] relates to Mus musculus. Put plainly: Inhibition of WIN-55212-2-induced hypothermia in po dosed CD1 mouse assessed as rectal temperature administered 15 mins prior to WIN-55212 challenge measured after 45 mins post-induction. Format: functional. A digest of the protocol:
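Mice were pretreated, then 15 min later given WIN 55,212-2 (3 mg/kg ip) or vehicle; rectal temperature was read 45 min after that. n=8/group. Analysis was one-way ANOVA with Tukey post hoc test. ED50 values were derived for attenuation of hypothermia.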

For test [8], the target named is Cannabinoid receptor 1 (Rattus norvegicus, UniProt P20272). Put plainly: Displacement of [3H]SR141716A from CB1 receptor in rat cerebellum by scintillation spectrometry. The format is tissue-based. In general terms: Loss of bound radioactivity is the signal in a displacement assay; it reports binding, not function.
Test [9] deals with Mus musculus. The test can be described thus: Antiobesity activity in TBU8 high fat diet-induced obese C57/BL6 mouse assessed as serum HDL-cholesterol level at 10 mg/kg, po administered once daily for 14 days (Rvb=4.42+/-0.08 […]). Format: functional, C57Bl/6.
Test [10] has as its system Mus musculus. The test can be described thus: Antiobesity activity in TBU8 high fat diet-induced obese C57/BL6 mouse assessed as serum glucose level at 10 mg/kg, po administered once daily for 14 days (reference value: 9.52+/-0.38 […]). The format is functional, C57Bl/6.
Test [11] concerns Mus musculus. The test can be described thus: Appetite suppressant activity in fasted CD1 mouse assessed as decrease in palatable chow intake at 10 mg/kg, po administered 1 hr before food consumption measured after 1 hr relative to control. Format: functional. Set-up: scale not given: the % may be the effect or the level left. A digest of the protocol:
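CD1 mice (>25 g) were housed singly for ≥3 days, then fasted 16 h. Compound or vehicle (5% Tween 80) was given orally in the home cage. After 1 h, pre-weighed palatable chow was offered and reweighed 1 h later. Intake was expressed as % difference from control mean (n=8-10/group).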

The test system of test [12] is Mus musculus. The test can be described thus: Antiobesity activity in TBU8 high fat diet-induced obese C57/BL6 mouse assessed as body weight at 10 mg/kg, po administered once daily for 14 days (Rvb=41.90 g). Format: functional, C57Bl/6.
The subject of test [13] is Mus musculus. Put plainly: Antiobesity activity in po dosed TBU8 high fat diet-induced obese C57/BL6 mouse assessed as decrease in body weight administered once daily for 14 days. The format is functional, organism-based. The following applies: C57Bl/6. A digest of the protocol: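 TBU8 high-fat diet fed mice brought to about 60% excess body weight over lean controls (usually 6-8 weeks), isolated and grouped (n=8) balanced by body weight; 3-day habituation with daily tap water, then oral dosing once daily for 14 days against vehicle-treated fat controls; body weight taken at day 14; differences versus fat and lean controls tested.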

The subject of test [14] is Mus musculus. The test can be described thus: Antiobesity activity in TBU8 high fat diet-induced obese C57/BL6 mouse assessed as serum LDL-cholesterol level at 10 mg/kg, po administered once daily for 14 days (Rvb=0.84+/-0.03 […]). The format is functional, C57Bl/6.
The subject of test [15] is Mus musculus. The test can be described thus: Antiobesity activity in TBU8 high fat diet-induced obese C57/BL6 mouse assessed as decrease in body weight at 3 mg/kg, po administered once daily for 14 days relative to fat control. The format is functional, C57Bl/6. Set-up: scale not given: the % may be the effect or the level left.
The subject of test [16] is Mus musculus. The test can be described thus: Antiobesity activity in TBU8 high fat diet-induced obese C57/BL6 mouse assessed as decrease in body weight at 30 mg/kg, po administered once daily for 14 days relative to fat control. More on the design: scale not given: the % may be the effect or the level left. Format: functional, C57Bl/6.
Test [17] concerns Mus musculus. The test can be described thus: Antiobesity activity in TBU8 high fat diet-induced obese C57/BL6 mouse assessed as serum triglyceride level at 10 mg/kg, po administered once daily for 14 days (reference value: 1.42+/-0.04 […]). The format is functional, C57Bl/6.
In test [18] the test system is Mus musculus. The test can be described thus: Antiobesity activity in TBU8 high fat diet-induced obese C57/BL6 mouse assessed as decrease in body weight at 10 mg/kg, po administered once daily for 14 days relative to fat control. Format: functional, C57Bl/6. More on the design: scale not given: the % may be the effect or the level left.
The test system of test [19] is Mus musculus. Put plainly: Antiobesity activity in TBU8 high fat diet-induced obese C57/BL6 mouse assessed as decrease in obese-induced elevated serum cholesterol level at 30 mg/kg, po administered once daily for 14 days relative to fat control. The format is functional, C57Bl/6. More on the design: scale not given: the % may be the effect or the level left.
Test [20] has as its system Mus musculus. Put plainly: Antiobesity activity in TBU8 high fat diet-induced obese C57/BL6 mouse assessed as serum cholesterol level at 10 mg/kg, po administered once daily for 14 days (reference value: 5.35+/-0.12 […]). Format: functional, C57Bl/6.
In test [21] the test system is Mus musculus. The test can be described thus: Antiobesity activity in TBU8 high fat diet-induced obese C57/BL6 mouse assessed as serum LDL-cholesterol level at 3 mg/kg, po administered once daily for 14 days (Rvb=0.84+/-0.03 […]). Format: functional, C57Bl/6.
Test [22] relates to Mus musculus. Put plainly: Antiobesity activity in TBU8 high fat diet-induced obese C57/BL6 mouse assessed as serum glucose level at 3 mg/kg, po administered once daily for 14 days (reference value: 9.52+/-0.38 […]). The format is functional, C57Bl/6.
Test [23] relates to Mus musculus. The test can be described thus: Antiobesity activity in TBU8 high fat diet-induced obese C57/BL6 mouse assessed as serum HDL-cholesterol level at 3 mg/kg, po administered once daily for 14 days (Rvb=4.42+/-0.08 […]). Format: functional, C57Bl/6.
The test system of test [24] is Mus musculus. Put plainly: Antiobesity activity in TBU8 high fat diet-induced obese C57/BL6 mouse assessed as serum triglyceride level at 3 mg/kg, po administered once daily for 14 days (reference value: 1.42+/-0.04 […]). The format is functional, C57Bl/6.
Test [25] has as its system Mus musculus. The test can be described thus: Antiobesity activity in TBU8 high fat diet-induced obese C57/BL6 mouse assessed as serum cholesterol level at 3 mg/kg, po administered once daily for 14 days (reference value: 5.35+/-0.12 […]). The format is functional, C57Bl/6.
Test [26] has as its system Mus musculus. Put plainly: Antiobesity activity in TBU8 high fat diet-induced obese C57/BL6 mouse assessed as body weight at 3 mg/kg, po administered once daily for 14 days (Rvb=41.90 g). The format is functional, C57Bl/6.

Sequence of Cannabinoid receptor 1 (P20272 whole entry): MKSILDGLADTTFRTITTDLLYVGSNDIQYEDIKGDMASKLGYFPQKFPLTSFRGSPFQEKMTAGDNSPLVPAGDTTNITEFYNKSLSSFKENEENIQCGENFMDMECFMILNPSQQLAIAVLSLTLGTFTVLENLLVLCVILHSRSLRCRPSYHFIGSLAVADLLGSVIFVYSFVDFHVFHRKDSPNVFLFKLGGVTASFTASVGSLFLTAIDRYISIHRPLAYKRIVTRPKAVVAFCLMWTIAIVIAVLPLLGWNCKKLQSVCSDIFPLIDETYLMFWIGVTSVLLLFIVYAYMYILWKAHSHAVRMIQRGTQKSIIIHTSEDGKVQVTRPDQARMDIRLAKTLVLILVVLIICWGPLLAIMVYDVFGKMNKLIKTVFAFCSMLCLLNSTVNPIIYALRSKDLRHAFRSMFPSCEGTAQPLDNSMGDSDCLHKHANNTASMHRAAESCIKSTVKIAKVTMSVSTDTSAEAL

With `CCNC1(C(N)=O)CCN(c2ncnc3c2nc(-c2ccccc2Cl)n3-c2ccc(Cl)cc2)CC1` [OTENABANT], the Activity in test [1] came to 0.85 mM; in [2], 36.6 g; in [3] it was 9.45 mM; in test [4] it was 1.32 mM; in test [5] it was 4.4 mM; in test [6], 5.34 mM.
Turning to `Cc1c(C(=O)NN2CCCCC2)nn(-c2ccc(Cl)cc2Cl)c1-c1ccc(C2CCC2)cc1.Cl`, the ED50 in test [7] was 4 mg/kg. The same molecule displayed a Ki in test [8] of 7 nM.
For `Cc1c(C(=O)NN2CCCCC2)nn(-c2ccc(Cl)cc2Cl)c1-c1ccc(C2CCCCC2)cc1`, in that order: greater than 3 mg/kg and 13 nM.
In the case of `Cc1c(C(=O)NN2CCCCC2)nn(-c2ccc(Cl)cc2Cl)c1-c1ccc(Cl)cc1` [RIMONABANT], in test [7], the ED50 turned out to be 0.41 mg/kg. In addition, the Activity in [9] was 4.4 mM; in [10] it was 8.84 mM; in test [11], 50%; in [12], 35.6 g; in test [13], “Dose-dependent effect”; in test [14] it was 0.82 mM. Besides, the Activity stood at 9% in [15]; 24% in [16]; 1.18 mM in test [17]; 15% in test [18]; 0% in test [19]; 5.35 mM in [20].
For the molecule `Cc1c(C(=O)NN2CCCCC2)nn(-c2ccc(Cl)cc2Cl)c1-c1ccc(C2CC2)cc1`, the Ki in test [8] is 3 nM.
The same measure, in the same setting: next, `Cc1c(C(=O)NN2CCCCC2)nn(-c2ccccc2Cl)c1-c1ccc(C2CC2)cc1`: 4 nM; `Cc1c(C(=O)NN2CCCC2)nn(-c2ccccc2)c1-c1ccc(C2CC2)cc1`: 121 nM.
For `Cc1c(C(=O)NN2CCCCC2)nn(-c2ccc(F)cc2Cl)c1-c1ccc(C2CC2)cc1`, the Ki in test [8] stood at 8 nM.
Molecule `Cc1c(C(=O)NN2CCCCC2)nn(-c2ccc(Cl)cc2F)c1-c1ccc(C2CC2)cc1` displayed a Ki in [8] of 14 nM.
Same read-out and setting: next, `Cc1c(C(=O)NN2CCCCC2)nn(-c2ccc(F)cc2)c1-c1ccc(C2CC2)cc1`: 190 nM; `Cc1c(C(=O)NN2CCCCC2)nn(-c2ccc(F)cc2F)c1-c1ccc(C2CC2)cc1`: 34 nM; `O=C(NN1CCCCC1)c1cc(-c2ccc(C3CC3)cc2)n(-c2ccc(Cl)cc2Cl)n1`: 16 nM.
As for `Cc1c(C(=O)NN2CCCCC2)nn(-c2ccc(Br)cc2Cl)c1-c1ccc(C2CC2)cc1`, the ED50 in [7] worked out at 0.22 mg/kg. For the same molecule, the Activity is 54% in [11]; “Dose-dependent effect” in test [13]; 9% in [15]; 26% in [16]; 19% in test [18]; 16% in [19]. In test [8], this molecule showed a Ki of 3 nM.
`Cc1c(C(=O)NN2CCCCC2)nn(-c2ccccc2F)c1-c1ccc(C2CC2)cc1` registered a Ki in [8] of 11 nM.
Same read-out and setting: next, `Cc1c(C(=O)NN2CCCCC2)nn(-c2ccccc2)c1-c1ccc(C2CC2)cc1`: 66 nM; `COc1c(C(=O)NN2CCCCC2)nn(-c2ccc(Cl)cc2Cl)c1-c1ccc(C2CC2)cc1`: 3 nM.
Consider `CCc1c(C(=O)NN2CCCC2)nn(-c2ccc(Cl)cc2Cl)c1-c1ccc(C2CC2)cc1`, for which, in test [7], the ED50 was 0.84 mg/kg. The Activity is 3.9 mM in [9]; 8.79 mM in test [10]; 49% in test [11]; 35.6 g in test [12]; “Dose-dependent effect” in [13]; 0.68 mM in test [14]. Further, the Activity in test [15] was 8%; in test [16], 21%; in test [17] it was 1.3 mM; in test [18], 15%; in test [19] it was 36%; in test [20], 4.56 mM. For the same molecule, the Ki in test [8] came to 4 nM.
As for `Cc1c(C(=O)NN2CCCCC2)nn(-c2ccc(Cl)cc2)c1-c1ccc(C2CC2)cc1`, the affinity in test [8], expressed as Ki, was 79 nM.
Turning to `Cc1c(C(=O)NN2CCCCC2)nn(-c2ccc(Cl)cc2Cl)c1-c1ccc(C2CCCC2)cc1`, in test [7], the ED50 is no less than 3 mg/kg. In test [8], this molecule gave a Ki of 15 nM.
For the molecule `CCc1c(C(=O)NN2CCCCC2)nn(-c2ccc(Cl)cc2Cl)c1-c1ccc(C2CC2)cc1`, in test [7], the ED50 was 0.84 mg/kg. The Activity was 47% in [11]; “Dose-dependent effect” in test [13]; 8% in test [15]; 22% in test [16]; 15% in test [18]; 19% in [19]. Further, the affinity in test [8] corresponds to a Ki of 4 nM.
Take `C[C@H](NC(=O)C(C)(C)Oc1ccc(C(F)(F)F)cn1)[C@@H](Cc1ccc(Cl)cc1)c1cccc(C#N)c1` [TARANABANT]: the Activity in test [21] turned out to be 0.82 mM; in test [22] it was 9.11 mM; in test [23] it was 4.16 mM; in test [24], 1.44 mM; in test [25], 5.01 mM; in [26], 33.7 g.
